We go through 15 compounds from ChEMBL document CHEMBL1122281, “Synthesis and antifilarial activity of N-[4-[[4-alkoxy-3-[(dialkylamino)methyl]phenyl]amino]- 2-pyrimidinyl]-N'-phenylguanidines” (J Med Chem, 1983).

In data set [1] the test system is Litomosoides carinii. The data set can be described thus: Antifilarial activity against Litomosoides carinii infections in the Jird at dose 25 mg/kg administered orally. Format: functional. Conditions: route oral. The method in brief: (§1)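 L. carinii-infected jirds were dosed. Survivors were killed 55–70 days after the first dose, and the pleural and peritoneal cavities were searched for adult worms. Live worms at autopsy were scored as a percentage relative to sham-dosed controls. Adult worm reduction above 60% was the activity criterion.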

The test system of data set [2] is Litomosoides carinii. The data set can be described thus: Antifilarial activity against Litomosoides carinii infections in the Jird at dose 0.5 mg/kg administered orally. In kind it is functional. The conditions noted are these: route oral. The method in brief: as §1
Data set [3] has as its system Litomosoides carinii. Nature of the data set: Antifilarial activity against Litomosoides carinii infections in the Jird at dose 3 mg/kg administered orally. In kind it is functional. Conditions: route oral. The method in brief:
as §1

Data set [4] concerns Litomosoides carinii. The data set can be described thus: Antifilarial activity against Litomosoides carinii infections in the Jird at dose 100 mg/kg administered orally. In kind it is functional. The conditions noted are these: route oral. The method in brief:
as §1

In data set [5] the test system is Litomosoides carinii. Nature of the data set: Antifilarial activity against Litomosoides carinii infections in the Jird at dose 12 mg/kg administered orally. Conditions: route oral. In kind it is functional. The method in brief:
as §1

Data set [6] has as its system Litomosoides carinii. The data set can be described thus: Antifilarial activity against Litomosoides carinii infections in the Jird at dose 50 mg/kg administered orally. Format: functional. The conditions noted are these: route oral. The method in brief: as §1
Data set [7] can be described thus: Antifilarial activity against Litomosoides carinii infections in the Jird at dose 100 mg/kg administered subcutaneously; two or more animals died prematurely considered to be drug toxicity. Format: organism-based, Meriones unguiculatus. More on the design: dose 100 mg/kg, route subcutaneous. Conditions: gerbil, in vivo, sc. The method in brief:
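Jirds infected with Litomosoides carinii. Surviving animals killed 55–70 days after first drug dose; pleural and peritoneal cavities searched for adult worms. Live worm count at autopsy scored as percentage relative to sham-dosed controls. Activity criterion: adult worm reduction exceeding 60%.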

The subject of data set [8] is Litomosoides carinii. Nature of the data set: (§2) Antifilarial activity against Litomosoides carinii infections in the Jird at dose 100 mg/kg administered subcutaneously. Format: functional. Conditions: route subcutaneous. The method in brief: as §1
In data set [9] the test system is Litomosoides carinii. The data set is described as §2. In kind it is functional. The conditions noted are these: route subcutaneous. The method in brief: as §1
This is another data set of the same source.

The subject of data set [10] is Litomosoides carinii. The data set can be described thus: Antifilarial activity against Litomosoides carinii infections in the Jird at dose 600 mg/kg administered orally. Format: functional. Conditions: route oral. The method in brief: as §1
Data set [11] relates to Litomosoides carinii. The data set can be described thus: Antifilarial activity against Litomosoides carinii infections in the Jird at dose 200 mg/kg administered subcutaneously. Conditions: route subcutaneous. Format: functional. The method in brief: as §1
Data set [12] has as its system Litomosoides carinii. The data set can be described thus: Antifilarial activity against Litomosoides carinii infections in the Jird at dose 100 mg/kg administered subcutaneously. The conditions noted are these: route subcutaneous.
Data set [13] deals with Litomosoides carinii. Nature of the data set: Antifilarial activity against infections of Litomosoides carinii in the Jird by oral route(dose (mg/kg) is given in parentheses). Format: functional. The method in brief:
as §1

Data set [14] has as its system Litomosoides carinii. The data set can be described thus: Antifilarial activity against Litomosoides carinii infections in the Jird at dose 25 mg/kg administered subcutaneously. In kind it is functional. The conditions noted are these: route subcutaneous. The method in brief:
as §1

The subject of data set [15] is Litomosoides carinii. Nature of the data set: Antifilarial activity against Litomosoides carinii infections in the Jird at dose 1.56 mg/kg administered subcutaneously. In kind it is functional. Conditions: route subcutaneous. The method in brief: as §1
Data set [16] relates to Litomosoides carinii. The data set can be described thus: Antifilarial activity against Litomosoides carinii infections in the Jird at dose 6.25 mg/kg administered subcutaneously. Format: functional. The conditions noted are these: route subcutaneous. The method in brief:
as §1

The test system of data set [17] is Litomosoides carinii. The data set can be described thus: Antifilarial activity against Litomosoides carinii infections in the Jird at dose 400 mg/kg administered orally. The conditions noted are these: route oral. In kind it is functional. The method in brief:
as §1

Data set [18] relates to Litomosoides carinii. Nature of the data set: Antifilarial activity against Litomosoides carinii infections in the Jird at dose 400 mg/kg administered subcutaneously. Format: functional. The conditions noted are these: route subcutaneous. The method in brief: as §1
For data set [19], the system named is Litomosoides carinii. Nature of the data set: Antifilarial activity against Litomosoides carinii infections in the Jird at dose 200 mg/kg administered orally. Format: functional. Conditions: route oral. The method in brief: as §1
Data set [20] concerns Litomosoides carinii. Nature of the data set: Antifilarial activity against Litomosoides carinii infections in the Jird at dose 50 mg/kg administered subcutaneously. Format: functional. Conditions: route subcutaneous. The method in brief: as §1
Data set [21] concerns Litomosoides carinii. Nature of the data set: Antifilarial activity against Litomosoides carinii infections in the Jird at dose 6 mg/kg administered subcutaneously. The conditions noted are these: route subcutaneous. Format: functional. The method in brief:
as §1

Consider `CN(C)Cc1cc(Nc2cc(C(F)(F)F)nc(/N=C(\N)Nc3ccc(Cl)c(Cl)c3)n2)ccc1O`, for which the “Reduction of live worms” value is recorded as 100% in the data set on Litomosoides carinii [1], 100% in the data set on Litomosoides carinii [2], 90% in the data set on Litomosoides carinii [3] and 100% in the data set on Litomosoides carinii [4].

`CCN(CC)Cc1cc(Nc2cc(C(F)(F)F)nc(/N=C(\N)Nc3ccc(Cl)cc3)n2)ccc1O`: the “Reduction of live worms” value in the data set with Litomosoides carinii [2], with Litomosoides carinii [3], in the data set with Litomosoides carinii [5] and in the data set on Litomosoides carinii [6] was 100% throughout.

The compound `CCN(CC)Cc1cc(Nc2cc(C)nc(/N=C(\N)Nc3cc(Cl)cc(Cl)c3)n2)ccc1O` showed an Animals dead in [7] above 2. Further, the “Reduction of live worms” value is given as 0% in the data set on Litomosoides carinii [8] and 68% with Litomosoides carinii [9].

In the case of `CCN(CC)Cc1cc(Nc2cc(C(F)(F)F)nc(/N=C(\N)Nc3ccc(C(F)(F)F)cc3)n2)ccc1O`, the “Reduction of live worms” value in the data set with Litomosoides carinii [1] is 100%; in the data set on Litomosoides carinii [2], 22%; in the data set on Litomosoides carinii [3] it was 98%; in the data set on Litomosoides carinii [9], 100%; in the data set on Litomosoides carinii [4], 100%.

With `CCCCN(CC)CCNc1cc(C)nc(/N=C(\N)Nc2ccc(Cl)c(Cl)c2)n1`, the “Reduction of live worms” value in the data set with Litomosoides carinii [10] came to 66%.

Take `CN1CCN(Cc2cc(Nc3cc(C(F)(F)F)nc(/N=C(\N)Nc4ccc(C(F)(F)F)cc4)n3)ccc2O)CC1`: the “Reduction of live worms” value worked out at 40% in the data set on Litomosoides carinii [1], 96% in the data set with Litomosoides carinii [11], 5% with Litomosoides carinii [3] and 100% with Litomosoides carinii [4].

As for `CCOc1ccc(Nc2nc(/N=C(\N)Nc3ccc(Cl)c(Cl)c3)nc3c2CCCC3)cc1CN(CC)CC`, the “Reduction of live worms” value was 54% in the data set with Litomosoides carinii [1] and 0% in the data set with Litomosoides carinii [12]. This compound also yielded an Animals dead in [7] above 2.

For the compound `COc1ccc(Nc2cc(C(F)(F)F)nc(/N=C(\N)Nc3ccc(Cl)cc3)n2)cc1CN1CCCC1`, the “Reduction of live worms” value in the data set with Litomosoides carinii [2] is recorded as 100%; in the data set on Litomosoides carinii [3] it was 99%; in the data set with Litomosoides carinii [5], 100%; with Litomosoides carinii [6], 100%.

In the case of `Cc1ccc(C(=O)Nc2ccc(S(=O)(=O)O)c3cc(S(=O)(=O)O)cc(S(=O)(=O)O)c23)cc1NC(=O)c1cccc(NC(=O)Nc2cccc(C(=O)Nc3cc(C(=O)Nc4ccc(S(=O)(=O)O)c5cc(S(=O)(=O)O)cc(S(=O)(=O)O)c45)ccc3C)c2)c1` [SURAMIN], in the data set on Litomosoides carinii [13], the “Reduction of live worms” value was 98%.

For the compound `CCNCc1cc(Nc2cc(C(F)(F)F)nc(/N=C(\N)Nc3ccc(Cl)c(Cl)c3)n2)ccc1O`, the “Reduction of live worms” value in the data set on Litomosoides carinii [14] is given as 100%; with Litomosoides carinii [1], 100%; in the data set with Litomosoides carinii [2], 97%; in the data set on Litomosoides carinii [3], 97%; in the data set on Litomosoides carinii [9] it was 100%.

`COC(=O)Nc1nc2cc(C(=O)c3ccccc3)ccc2[nH]1` [MEBENDAZOLE]: the “Reduction of live worms” value with Litomosoides carinii [14] worked out at 100%; in the data set with Litomosoides carinii [15], 97%; with Litomosoides carinii [16] it was 100%.

In the case of `CN1CCN(Cc2cc(Nc3cc(C(F)(F)F)nc(/N=C(\N)Nc4ccc(Cl)c(Cl)c4)n3)ccc2O)CC1`, the “Reduction of live worms” value in the data set with Litomosoides carinii [1] was found to be 100%; in the data set on Litomosoides carinii [17], 100%; in the data set on Litomosoides carinii [18], 99%; in the data set with Litomosoides carinii [19] it was 100%; in the data set with Litomosoides carinii [3], 0%; in the data set with Litomosoides carinii [4], 100%. Moreover, the Animals dead in [7] is reported as above 2.

Regarding `CCN(CC)C(=O)N1CCN(C)CC1` [DIETHYLCARBAMAZINE], the “Reduction of live worms” value was determined as 89% in the data set on Litomosoides carinii [20] and 100% in the data set on Litomosoides carinii [9].

Take `CCNCc1cc(Nc2cc(C(F)(F)F)nc(/N=C(\N)Nc3ccc(Cl)cc3)n2)ccc1OC`: the “Reduction of live worms” value in the data set on Litomosoides carinii [14] was 100%; in the data set on Litomosoides carinii [1], 94%; in the data set with Litomosoides carinii [21], 92%; in the data set with Litomosoides carinii [3], 81%; in the data set with Litomosoides carinii [4], 100%. In data set [7], this compound displayed an Animals dead above 2.

Consider `CCN(C)Cc1cc(Nc2cc(C(F)(F)F)nc(/N=C(\N)Nc3ccc(Cl)c(Cl)c3)n2)ccc1O`, for which the “Reduction of live worms” value in the data set on Litomosoides carinii [14] is given as 100%; in the data set with Litomosoides carinii [1], 100%; in the data set on Litomosoides carinii [2], 100%; in the data set on Litomosoides carinii [3], 97%; with Litomosoides carinii [9], 100%.
